# High-throughput results as filed in PubChem BioAssay.
# SKKanGAS inh – inhibitors of SKKanGAS S. pyogenes growth in kanamycin (SK-promoter or general growth effect); BacTiter-Glo, 6 h; inhibition, % at 7.5 µM; 1.3% of 300,000 active; AID 1662;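 active = mean replicate score, as percent of positive control median, at least 50; inconclusive = mean below 50 but one replicate at or above 50; inactive = mean and every replicate below 50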;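 also: strain carries kanamycin resistance gene driven by streptokinase promoter and grows in 40 µg/ml kanamycin; loss of luminescence reflects streptokinase promoter inhibition or plain growth inhibition; 0% = median of DMSO wells and 100% = positive control at its reference dose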
# CSC inhib – blocks cancer stem cells | inhibition, % at 7.5 µM | 1.1% of 300,000 active | cancer stem cell-like cells viability, luminescence; in the data active = inhibition above about 75%; inconclusive = no clear call, values can overlap the other calls; tested in HMLE shEcad cells
# T cruzi repl – blocks replication of Trypanosoma cruzi; T. cruzi beta-gal in NIH3T3, luminescence, 90 h; inhibition, % (no concentration beside the values); AID 1885; 1.4% of 300,000 active;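 active = mean inhibition across valid replicates above about 55%, limit read from the data; inconclusive = mean below that limit but half or more replicates reach it; inactive = mean below it, under half of replicates reach it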;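 also: signal also drops with host cell toxicity which is not excluded here; 0% = plate median of DMSO wells and 100% = zero luminescence signal; higher percent means less beta-gal luminescence so fewer parasites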
#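 System: Mouse NIH/3T3 fibroblasts infected with β-gal-expressing T. cruzi Tulahuen C4 | Quantity: NIH/3T3 cells, 5,000 per well | Reagent: 5000 reporter trypomastigotes per well | Dosing: Compound pinned at 50 nL/well, DMSO | Schedule: 3 h host attachment, then at least 90 h co-culture | Detection: GalScreen luminescence, 60 min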
# Beta apoptosis – beta cell apoptosis inhibition. INS-1E cytokine-induced death, ATP luminescence, 48 h; percent of positive-control rescue, neutral wells zero. protection from apoptosis, % (test concentration not listed). 0.8% of 300,000 active. AID 435005;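 active = Every replicate reaches about 75%, or at least half do and their mean reaches it too, limit read from the data; inconclusive = At least half of replicates reach the limit but their mean does not; inactive = Under half of replicates reach the limit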;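 also: 0% = cytokine-treated negative control wells and 100% = positive control rescue; higher means more ATP so stronger rescue from cytokine killing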
# L major viab – inhibitors of Leishmania major promastigote growth; Leishmania major promastigotes, resazurin fluorescence viability; inhibition, % at 10 µM; 9% of 200,000 active; AID 1063; in the data active = inhibition above about 50%;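 also: promastigotes grown with compound for 44 hours at 28 °C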
# Mdm2-MdmX inh – inhibitors of human Mdm2/MdmX interaction; 3% of 330,000 active; AID 485346; SaOS-2 split-luciferase Mdm2/MdmX complementation, luminescence; O15151+Q00987; inhibition, % at 8 µM;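 active = inhibition of at least 50% at 8 µM in the primary screen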
# Target sequence (O15151 whole entry, looked up): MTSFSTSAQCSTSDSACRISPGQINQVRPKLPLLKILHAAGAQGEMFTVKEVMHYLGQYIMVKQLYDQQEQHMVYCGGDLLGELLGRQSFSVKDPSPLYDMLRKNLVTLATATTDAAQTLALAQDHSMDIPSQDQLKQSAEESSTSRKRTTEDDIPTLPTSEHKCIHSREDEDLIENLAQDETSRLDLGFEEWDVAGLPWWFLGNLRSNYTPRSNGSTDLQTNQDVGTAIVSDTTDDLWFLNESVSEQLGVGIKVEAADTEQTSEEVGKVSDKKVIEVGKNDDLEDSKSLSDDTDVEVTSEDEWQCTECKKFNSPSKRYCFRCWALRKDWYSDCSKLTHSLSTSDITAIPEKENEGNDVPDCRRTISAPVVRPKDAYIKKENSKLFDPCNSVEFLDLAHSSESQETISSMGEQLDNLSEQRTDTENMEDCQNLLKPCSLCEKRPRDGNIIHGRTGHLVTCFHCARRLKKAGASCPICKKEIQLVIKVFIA
# Target sequence (Q00987 whole entry, looked up): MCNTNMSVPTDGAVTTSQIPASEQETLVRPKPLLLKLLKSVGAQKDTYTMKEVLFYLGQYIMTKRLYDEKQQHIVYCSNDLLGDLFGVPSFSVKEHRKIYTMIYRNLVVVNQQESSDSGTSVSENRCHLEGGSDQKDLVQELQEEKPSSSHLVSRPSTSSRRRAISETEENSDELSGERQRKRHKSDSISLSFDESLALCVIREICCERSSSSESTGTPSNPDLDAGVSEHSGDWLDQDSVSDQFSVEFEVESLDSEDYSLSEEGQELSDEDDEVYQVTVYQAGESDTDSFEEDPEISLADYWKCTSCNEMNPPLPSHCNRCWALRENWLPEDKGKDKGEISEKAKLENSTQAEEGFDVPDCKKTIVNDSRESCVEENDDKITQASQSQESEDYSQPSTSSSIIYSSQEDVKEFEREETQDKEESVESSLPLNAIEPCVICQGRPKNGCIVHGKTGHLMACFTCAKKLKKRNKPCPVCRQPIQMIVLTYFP
# Mdm2-MdmX conf – confirmation of human Mdm2/MdmX interaction inhibitors. shares compounds with Mdm2-MdmX inh. Mdm2-MdmX binding, luminescent assay. inhibition, % at 8 µM. 55% of 10,000 active. AID 489028; in the data active = inhibition above about 40%
# Full FLuc ctr – full-length luciferase inhibition in Mdm2/MdmX counter-screen. shares compounds with Mdm2-MdmX inh. SaOS-2 full-length luciferase counterscreen, luminescence. inhibition, % at 8 µM. 77% of 6,200 active;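 active = mean inhibition at 8 µM reaching about 37%, which flags the compound as non-specific, limit read from the data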;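 also: p53-null SaOS-2 cells with luciferase driven by a doxycycline-inducible promoter; compound on cells about two nights before reading with doxycycline added after day one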
# An asterisk follows results filed as active; ? = inconclusive; · = no result given. Rows were chosen to be rich in hits. Some 9.4% of all compounds tested hit in one or more screens of this group.
SMILES,SKKanGAS inh,CSC inhib,T cruzi repl,Beta apoptosis,L major viab,Mdm2-MdmX inh,Mdm2-MdmX conf,Full FLuc ctr
COc1cc(OC)cc(-c2nnc(SCC(=O)N3c4ccccc4Sc4ccccc43)o2)c1,5,20,3,2,-1,54*,12,·
Cc1ccc(N2CC(C(=O)N(C)CC(=O)Nc3ccc(Cl)c(C(F)(F)F)c3)CC2=O)cc1 (centres undefined),-1,16,-16,-4,·,59*,44*,66*
COc1cc(-c2nc(C(=O)NCC3CCCO3)cc3c2[nH]c2ccccc23)cc(OC)c1OC (centres undefined),36,9,32,25,·,86*,54*,56*
Cc1ccc2nc(NC(=O)c3ccc(-c4nc5ccccc5s4)s3)sc2c1,·,14,·,15,-8,98*,46*,84*
COc1cc(NC(=O)c2cc(-c3ccccc3)on2)cc(OC)c1OC,-8,15,-4,2,·,-4,·,·
C(=N\Nc1ccc2ccccc2n1)/c1ccc2c(c1)OCCO2,1,11,23,1,35,69*,79*,98*
O=C(CC12CC3CC(CC(C3)C1)C2)NC(=S)NCc1ccco1,35,45,56*,12,93*,64*,28,·
COc1ccc(OC)c(C2c3[nH]c4ccccc4c3C[C@H]3C(=O)N(C4CC4)CC(=O)N23)c1 (some centres undefined),9,-14,-1,1,·,19,·,·
O=S(=O)(Nc1nc2ccccc2nc1Cl)c1ccc(Br)cc1,25,9,-1,-1,-11,11,·,·
O=C(Nc1ccncc1)c1ccc(Cl)c(S(=O)(=O)N2CCCC2)c1,4,-11,8,5,·,3,·,·
C/C(N)=C(/C#N)C(=O)COC(=O)CC1CCCC1,-2,-1,-4,3,-1,1,·,·
Cc1ccccc1NC(=S)N=Nc1c(O)n(C)c2ccc(S(=O)(=O)N3CCOCC3)cc12,46,54,44,53,-4,43,·,·
CCN1C(=O)[C@H]2[C@@H](c3ccc(C)cc3)N3C(=O)N(c4ccccc4)C(=O)[C@@]3(Cc3ccccc3)[C@H]2C1=O,-6,3,1,-1,·,11,·,·
Clc1ccc(C2=Nn3c(nnc3-c3n[nH]c4c3CCC4)SC2)cc1,4,46,1,16,58*,85*,69*,45*
Cc1[nH]c2ccccc2c1CCNC(=O)c1c(N)no[n+]1[O-],-2,-13,-6,-2,13,-4,·,·
Cc1cccc(C)c1NC(=S)N=Nc1c(O)n(C)c2ccc(S(=O)(=O)N3CCOCC3)cc12,44,29,18,9,-1,64*,30,·
COc1ccc2nc(NC(=O)CC3Oc4ccccc4NC3=O)sc2c1 (centres undefined),-12,-5,-9,-3,·,31,·,·
CC(NC(=O)COC(=O)c1ccccc1F)C1CC2CCC1C2 (centres undefined),·,-1,·,-4,·,-10,·,·
COc1ccccc1Cn1c(=S)[nH]c2cc(C(=O)N3CCN(c4ccccc4OC)CC3)ccc2c1=O,-19,-7,-28,-6,·,61*,42*,54*
COc1cccc(C(=O)C2CCCN(Cc3cccn3-c3ccccn3)C2)c1 (centres undefined),·,24,29,15,49,15,·,·
O=C(Nc1cccc(O)c1)c1ccc(C(F)(F)F)cc1,5,19,-28,6,-3,-24,·,·
COc1cc(OC)cc(C(=O)NNC(=O)c2ccc3ccccc3n2)c1,·,·,·,·,·,55*,69*,46*
COc1ccc(C2c3c(ncn(CCCO)c3=N)Oc3ccc4ccccc4c32)cc1 (centres undefined),8,18,9,5,·,81*,70*,57*
CCOC(=O)N1CCN(C(=O)c2ccc3c(=O)n(-c4ccc(OC)cc4)c(=S)[nH]c3c2)CC1,3,-4,-2,1,-3,69*,12,·
CC(C)N1CCN(Cc2nc3ccccc3s2)CC1CCO (centres undefined),1,-17,31,-13,-6,6,·,·
SMILES,SKKanGAS inh,CSC inhib,T cruzi repl,Beta apoptosis,L major viab,Mdm2-MdmX inh,Mdm2-MdmX conf,Full FLuc ctr
Cc1cccc(CN2CCC(CNC(=O)CSc3cc(=O)n(C)c4cc(Cl)ccc34)CC2)c1,-1,-14,47,-7,·,65*,42*,67*
Cn1c(CCNC(=O)c2ccco2)nc2cc(NC(=O)c3ccccc3Cl)ccc21,1,-3,6,-13,·,-11,·,·
Clc1ccc(NNc2ccnc3cc(Cl)ccc23)cc1,-12,22,53,11,5,11,·,·
COc1cccc(C2C(C#N)=C(N)N(N(C)C)C3=C2C(=O)CCC3)c1 (centres undefined),1,-15,0,-2,·,-34,·,·
COc1cc2c(cc1NC(=O)COc1ccc3ccccc3c1)oc1ccccc12,-2,12,10,0,-2,62*,24,·
CCc1nc2c(c(=O)c3ccccc3n2C)c(=O)n1C1CCCCCC1,22,34,-6,41,7,52*,76*,81*
COc1ccc(OC)c(NC(=O)NNC(=O)COc2ccc([N+](=O)[O-])cc2)c1,-4,1,-10,3,·,6,·,·
N#Cc1ccccc1/C=N/Nc1nc(-c2ccccc2)c2cc(Br)ccc2n1,0,3,30,10,11,55*,3,·
COc1ccc(/C=C/C(=O)OCC(=O)Nc2cc3oc4ccccc4c3cc2OC)cc1,-7,-5,7,1,0,82*,-17,·
CCOc1cc2[nH]c(=S)n(CCc3ccc(OC)c(OC)c3)c(=O)c2cc1OCC,26,17,-52,56,1,83*,-8,·
Cc1cccc(NC(=O)CSc2nc3ccccc3nc2N2CC(C)OC(C)C2)c1 (centres undefined),21,7,18,4,·,24,·,·
CN=c1scc(-c2cccs2)n1/N=C/c1ccccc1O,2,-8,7,10,86*,95*,96*,13
O=C(N/N=C/c1ccc([N+](=O)[O-])s1)c1cccc(Br)c1,3,16,93*,60,100*,77*,68*,38*
O=C(NCC(=O)N1CCN(c2ccccc2O)CC1)c1cccs1,-7,-6,-7,-4,·,1,·,·
Oc1cc(-c2ccc(N3CCCCC3)nc2)cc2cccnc12,·,·,·,96*,·,98*,97*,50*
CCOCCCN1CN(Cc2ccco2)CNC1=S,-11,-7,4,-6,-7,8,·,·
O=C(COC(=O)c1cc(S(=O)(=O)N2CCCCC2)ccc1N1CCOCC1)NC1CCS(=O)(=O)C1 (centres undefined),-9,3,-2,-13,-6,19,·,·
